Columns and labels:
Mus musculus [1] = assay: Effect on locomotor activity in Swiss Albino mouse assessed as number of crossings in 30 mins at 20 mg/kg administered 30 mins before the test; format: functional
Summary of the method: (§1)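 Male Albino Swiss mice given compound ip (1% Tween 80, 10 ml/kg) 30 min before placement singly in plastic cages in a multichannel photobeam activity monitor; ambulation crossings counted over the first 6 min and over a 30 min session. n = 9-10 per group; ANOVA then Dunnett's test.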

Mus musculus [2] = assay: Effect on locomotor activity in Swiss Albino mouse assessed as number of crossings in 6 mins at 20 mg/kg administered 30 mins before the test; format: functional; summary of the method: as §1
Mus musculus [3] = assay: Antidepressant activity in Swiss Albino mouse assessed as immobility time during final 4 mins of 6 mins session at 20 mg/kg administered 30 mins before the test by forced-swimming test; format: functional
Summary of the method: (§2)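 Male Albino Swiss mice (24–28 g), compound given ip in 1% aqueous Tween 80 (10 ml/kg), 30 min before test. Mouse placed singly in glass cylinder (25 cm high, 10 cm diameter) holding 6 cm water at 23–25 °C for 6 min; immobility (floating, only small head-keeping movements) timed over last 4 min. n = 9-10 per group; one-way ANOVA then Dunnett's test.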

Mus musculus [4] = assay: Effect on locomotor activity in Swiss Albino mouse assessed as number of crossings in 30 mins at 10 mg/kg administered 30 mins before the test; format: functional; summary of the method: as §1
Mus musculus [5] = assay: Antidepressant activity in Swiss Albino mouse assessed as immobility time during final 4 mins of 6 mins session at 10 mg/kg administered 30 mins before the test by forced-swimming test; format: functional; summary of the method: as §2
Rattus norvegicus [6] = assay: Effect on lower lip retraction in Wistar rat at 1 mg/kg; format: functional
Summary of the method: (§3)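 Male Wistar rats (290–310 g) dosed ip in 1% Tween 80 (2 ml/kg), caged singly; lower lip retraction scored 15, 30 and 45 min after dosing as 0 (incisors not visible), 0.5 (partly) or 1 (completely visible), totals up to 3 per rat. n = 6 per group; one-way ANOVA followed by Dunnett's test.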

Mus musculus [7] = assay: Effect on locomotor activity in Swiss Albino mouse assessed as number of crossings in 30 mins at 0.3 mg/kg administered 30 mins before the test; format: functional; summary of the method: as §1
Mus musculus [8] = assay: Effect on locomotor activity in Swiss Albino mouse assessed as number of crossings in 30 mins at 1 mg/kg administered 30 mins before the test; format: functional; summary of the method: as §1
Rattus norvegicus [9] = assay: Effect on lower lip retraction in Wistar rat at 0.1 mg/kg; format: functional; summary of the method: as §3
[10] = target: 5-hydroxytryptamine receptor 7 (Homo sapiens, UniProt P34969); assay: Displacement of [3H]5-CT from human 5HT7 expressed in HEK293 cells; format: cell-based
Summary of the method: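 HEK293 cells stably transfected with human 5-HT7(b) cDNA; membranes (10 µg protein) incubated 1 h at 37 °C in 50 mM Tris-HCl pH 7.4 with 4 mM MgCl2, 0.1 mM pargyline, 0.1% ascorbic acid, 0.5 nM [3H]-5-CT and 7–9 test concentrations in triplicate; 10 µM 5-HT defines nonspecific binding. GF/B filtration, scintillation counting; Ki via Cheng-Prusoff from ≥3 experiments.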

Mus musculus [11] = assay: Effect on locomotor activity in Swiss Albino mouse assessed as number of crossings in 6 mins at 0.3 mg/kg administered 30 mins before the test; format: functional; summary of the method: as §1
Mus musculus [12] = species: Mus musculus; settings: Swiss Albino, 5 mg/kg
Mus musculus [13] = species: Mus musculus; settings: Swiss Albino, 2.5 mg/kg
[14] = Displacement of [3H]prazosin from adrenergic alpha1 receptor in rat cortical membranes; format: cell membranes, Membrane
Summary of the method: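 Rat cortical membranes with [3H]-prazosin; phentolamine defines nonspecific binding. 7–9 drug concentrations in triplicate, at least three separate experiments; stopped by GF/B filtration with three ice-cold buffer washes, bound radioactivity by liquid scintillation counting; Ki from non-linear regression and Cheng-Prusoff equation.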

Mus musculus [15] = species: Mus musculus; settings: Swiss Albino, 5 mg/kg; remark: listed apart in the source
[16] = target: T1, 5-hydroxytryptamine receptor 1A (Rattus norvegicus, UniProt P19327); assay: Displacement of [3H]8-OH-DPAT from 5HT1A in rat hippocampal membranes; format: cell membranes, Hippocampus, Membrane
T1 sequence (P19327 whole entry): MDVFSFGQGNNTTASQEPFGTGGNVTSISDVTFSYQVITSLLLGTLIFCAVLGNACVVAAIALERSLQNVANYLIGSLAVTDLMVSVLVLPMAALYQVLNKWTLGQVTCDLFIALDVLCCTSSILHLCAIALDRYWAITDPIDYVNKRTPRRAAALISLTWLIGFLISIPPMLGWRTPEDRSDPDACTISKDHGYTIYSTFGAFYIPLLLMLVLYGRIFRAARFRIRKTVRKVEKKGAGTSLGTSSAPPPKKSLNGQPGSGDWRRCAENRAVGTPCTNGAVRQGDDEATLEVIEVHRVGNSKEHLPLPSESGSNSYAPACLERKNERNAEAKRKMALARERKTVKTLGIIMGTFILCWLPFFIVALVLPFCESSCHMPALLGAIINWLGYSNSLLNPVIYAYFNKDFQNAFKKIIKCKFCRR
Summary of the method: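 Rat hippocampal membranes, [3H]-8-OH-DPAT as radioligand, 5-HT defining nonspecific binding. 7–9 drug concentrations run in triplicate, at least three separate experiments. Filtration through GF/B filters with three ice-cold buffer washes, scintillation counting. Ki from non-linear regression of binding isotherms via Cheng-Prusoff equation.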

Mus musculus [17] = species: Mus musculus; settings: Swiss Albino, 2.5 mg/kg; remark: listed apart in the source
Mus musculus [18] = assay: Anxiolytic activity in Swiss Albino mouse assessed as number of punished crossings for 60 secs at 0.3 mg/kg administered 30 mins before the test by four-plate test; format: functional
Summary of the method: (§4)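 Male Albino Swiss mice dosed ip (1% aqueous Tween 80, 10 ml/kg) 30 min beforehand. Opaque box floored with four metal plates; 15 s free exploration, then each plate-to-plate crossing triggers a 0.5 s, 120 V floor shock, with no new shock for 3 s if running continues. Punished crossings counted over 60 s; n = 9-10, ANOVA plus Dunnett's test.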

Mus musculus [19] = assay: Antidepressant activity in Swiss Albino mouse assessed as immobility time during final 4 mins of 6 mins session at 0.3 mg/kg administered 30 mins before the test by forced-swimming test; format: functional; summary of the method: as §2
Mus musculus [20] = species: Mus musculus; settings: Swiss Albino, 5 mg/kg; remark: listed apart in the source
Mus musculus [21] = assay: Antidepressant activity in Swiss Albino mouse assessed as immobility time during final 4 mins of 6 mins session at 0.1 mg/kg administered 30 mins before the test by forced-swimming test; format: functional; summary of the method: as §2
Rattus norvegicus [22] = assay: Effect on lower lip retraction in Wistar rat at 0.3 mg/kg; format: functional; summary of the method: as §3
D(2) dopamine receptor = D(2) dopamine receptor (Rattus norvegicus, UniProt P61169); assay: Displacement of [3H]spiperone from dopamine D2 receptor in rat striatal membranes; format: cell membranes, Membrane
Summary of the method: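 Competition binding on rat striatal membranes using [3H]-spiperone, butaclamol for nonspecific binding; filtration through GF/B filters and scintillation counting. Run at two compound concentrations, each in triplicate, and affinity expressed as estimated Ki.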

Mus musculus [23] = assay: Anxiolytic activity in Swiss Albino mouse assessed as number of punished crossings for 60 secs at 5 mg/kg administered 30 mins before the test by four-plate test; format: functional; summary of the method: as §4
Mus musculus [24] = species: Mus musculus; settings: Swiss Albino, 2.5 mg/kg; remark: listed apart in the source
Mus musculus [25] = assay: Anxiolytic activity in Swiss Albino mouse assessed as number of punished crossings for 60 secs at 1 mg/kg administered 30 mins before the test by four-plate test; format: functional; summary of the method: as §4
Mus musculus [26] = species: Mus musculus; settings: Swiss Albino, 5 mg/kg; remark: listed apart in the source
Mus musculus [27] = species: Mus musculus; settings: Swiss Albino, 5 mg/kg; remark: listed apart in the source
Mus musculus [28] = species: Mus musculus; settings: Swiss Albino, 2.5 mg/kg; remark: listed apart in the source
Mus musculus [29] = assay: Effect on locomotor activity in Swiss Albino mouse assessed as number of crossings in 6 mins at 1 mg/kg administered 30 mins before the test; format: functional; summary of the method: as §1
Rattus norvegicus [30] = assay: Effect on 8-OH-DPAT-induced lower lip retraction in Wistar rat at 0.1 mg/kg; format: functional
Mus musculus [31] = species: Mus musculus; settings: Swiss Albino, 5 mg/kg; remark: listed apart in the source
Mus musculus [32] = assay: Antidepressant activity in Swiss Albino mouse assessed as immobility time during final 4 mins of 6 mins session at 1 mg/kg administered 30 mins before the test by forced-swimming test; format: functional; summary of the method: as §2
Mus musculus [33] = assay: Anxiolytic activity in Swiss Albino mouse assessed as number of punished crossings for 60 secs at 1.25 mg/kg administered 30 mins before the test by four-plate test; format: functional
Summary of the method: (§5)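 Male Albino Swiss mice (24–28 g), compound suspended in 1% aqueous Tween 80, given ip (10 ml/kg). Mouse placed in box with four metal floor plates, 15 s exploration, then floor electrified (120 V, 0.5 s) at each plate-to-plate crossing, no new shock for 3 s. Punished crossings counted over 60 s. n = 9-10/group; one-way ANOVA then Dunnett's test.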

Mus musculus [34] = assay: Antidepressant activity in Swiss Albino mouse assessed as immobility time during final 4 mins of 6 mins session at 2.5 mg/kg administered 30 mins before the test by forced-swimming test; format: functional; summary of the method: as §2
Mus musculus [35] = assay: Anxiolytic activity in Swiss Albino mouse assessed as number of punished crossings for 60 secs at 2.5 mg/kg administered 30 mins before the test by four-plate test; format: functional; summary of the method: as §5
Mus musculus [36] = assay: Antidepressant activity in Swiss Albino mouse assessed as immobility time during final 4 mins of 6 mins session at 1.25 mg/kg administered 30 mins before the test by forced-swimming test; format: functional; summary of the method: as §2
Mus musculus [37] = assay: Antidepressant activity in Swiss Albino mouse assessed as immobility time during final 4 mins of 6 mins session at 5 mg/kg administered 30 mins before the test by forced-swimming test; format: functional; summary of the method: as §2

5-hydroxytryptamine receptor 7, sequence (P34969 whole entry): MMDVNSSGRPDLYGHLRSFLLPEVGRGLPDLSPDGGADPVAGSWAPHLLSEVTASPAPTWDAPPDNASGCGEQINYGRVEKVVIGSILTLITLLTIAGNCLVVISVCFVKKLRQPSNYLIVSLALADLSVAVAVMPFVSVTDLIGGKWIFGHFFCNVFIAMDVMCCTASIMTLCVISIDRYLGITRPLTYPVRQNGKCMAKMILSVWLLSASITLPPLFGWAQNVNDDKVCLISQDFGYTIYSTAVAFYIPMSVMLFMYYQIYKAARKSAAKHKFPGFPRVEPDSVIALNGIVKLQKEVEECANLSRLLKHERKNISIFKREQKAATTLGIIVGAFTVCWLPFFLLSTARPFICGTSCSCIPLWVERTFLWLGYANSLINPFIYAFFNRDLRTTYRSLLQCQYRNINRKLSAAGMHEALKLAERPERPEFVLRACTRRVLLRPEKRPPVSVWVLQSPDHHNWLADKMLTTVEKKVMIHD
D(2) dopamine receptor, sequence (P61169 whole entry): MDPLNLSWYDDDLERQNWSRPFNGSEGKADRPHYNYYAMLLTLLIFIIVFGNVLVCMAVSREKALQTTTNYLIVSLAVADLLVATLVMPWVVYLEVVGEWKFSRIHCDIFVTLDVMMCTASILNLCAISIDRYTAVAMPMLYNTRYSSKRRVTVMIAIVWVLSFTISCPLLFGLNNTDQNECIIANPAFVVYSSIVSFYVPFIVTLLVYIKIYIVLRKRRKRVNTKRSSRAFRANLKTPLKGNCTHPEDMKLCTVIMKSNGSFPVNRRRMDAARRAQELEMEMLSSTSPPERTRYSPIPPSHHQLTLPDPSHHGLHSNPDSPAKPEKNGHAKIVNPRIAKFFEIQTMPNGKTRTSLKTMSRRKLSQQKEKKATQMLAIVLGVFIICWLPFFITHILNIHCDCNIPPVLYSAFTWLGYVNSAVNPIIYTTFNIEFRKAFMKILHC

CN(C)CCCN1c2ccccc2CCc2ccccc21 [IMIPRAMINE]
Activity (Mus musculus [1]): 625.3
Activity (Mus musculus [2]): 314.9
Activity (Mus musculus [3]): 107.8 s
Activity (Mus musculus [4]): 876.8
Activity (Mus musculus [5]): 149.1 s

O=C1CCCC(=O)N1C1CCC(N2CCN(c3cccc(C(F)(F)F)c3)CC2)CC1 (trans isomer)
Activity (Rattus norvegicus [6]): 3
Activity (Mus musculus [7]): 537.7
Activity (Mus musculus [8]): 374.3
Activity (Rattus norvegicus [9]): 1.3
Ki [10]: 1200 nM
Activity (Mus musculus [11]): 208.2
deltaT (Mus musculus [12]): -1.5 °C
deltaT (Mus musculus [13]): -0.5 °C
Ki [14]: 85 nM
deltaT (Mus musculus [15]): -1.6 °C
Ki [16]: 2.6 nM
deltaT (Mus musculus [17]): -0.3 °C
Activity (Mus musculus [18]): 3.9
Activity (Mus musculus [19]): 70.1 s
deltaT (Mus musculus [20]): -1.5 °C
Activity (Mus musculus [21]): 128.3 s
Activity (Rattus norvegicus [22]): 2.4
Ki (D(2) dopamine receptor): > 5 µM
Activity (Mus musculus [23]): 4.2
deltaT (Mus musculus [24]): -0.5 °C
Activity (Mus musculus [25]): 3.9
deltaT (Mus musculus [26]): -1.2 °C
deltaT (Mus musculus [27]): -1.3 °C
deltaT (Mus musculus [28]): -0.7 °C
Activity (Mus musculus [29]): 121.6
Activity (Rattus norvegicus [30]): 2.6
deltaT (Mus musculus [31]): -1.2 °C
Activity (Mus musculus [32]): 77.7 s

CC1(C)CC(=O)N(C2CCC(N3CCN(c4cccc(C(F)(F)F)c4)CC3)CC2)C(=O)C1 (stereo not given)
Activity (Mus musculus [7]): 630.1
Activity (Mus musculus [8]): 535.3
Ki [10]: 221 nM
Activity (Mus musculus [11]): 212
Ki [14]: 268 nM
Activity (Mus musculus [33]): 4.4
Activity (Mus musculus [34]): 98.2 s
Activity (Mus musculus [35]): 4.6
Activity (Mus musculus [36]): 150.4 s
Activity (Mus musculus [23]): 4.6
Activity (Mus musculus [29]): 211.7
Activity (Mus musculus [37]): 113.3 s

Source: ChEMBL document CHEMBL1139831, “The influence of modifications in imide fragment structure on 5-HT(1A) and 5-HT(7) receptor affinity and in vivo pharmacological properties of some new 1-(m-trifluoromethylphenyl)piperazines” (Bioorg Med Chem, 2007)
